Measurements published in PubChem BioAssay.
Values without a mark were called inactive.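 The calls were made as follows, unless noted: active = growth inhibition above a set limit, 3 SD over mean compound inhibition, in both replicates (cut at about 43% in these data); inconclusive = above the limit in only one replicate; inactive = at or below the limit in both replicates.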

assay: S. cerevisiae growth inhibition in permissive medium (OD615), pilot counter-assay for S. cerevisiae lifespan shortening project, permissive growth control (AID 705;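 active = growth inhibition above 25% in both replicates, a cutoff set 3 SD above the mean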); conditions: OD615, 24 h, at 10 µM, hits give high values
Summary of the method: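 Material: engineered DeaD yeast; compound dosing: one dose 10 µM, DMSO 0.25% final; measure: yeast growth inhibition indicated by reduced 24 h OD615; detection: OD615 turbidity read; incubation: cells pre-grown 4 h, then 24 h compound exposure, 30 °C humidified; medium: permissive synthetic complete medium with raffinose and galactose carbon sources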

Row | Structure (SMILES) | growth inhibition
1 | COC(=O)c1ccccc1NC(=O)c1c(O)c2c([nH]c1=O)CCCC2 | -23.1%
2 | COc1cccc(Nc2cc(C)nc3nc(C)nn23)c1 | -0.125%
3 | COc1ccc(N2CSC3=C(C#N)C(c4cc(OC)c(OC)cc4OC)CC(=O)N3C2)c(OC)c1 (centres undefined) | -2.5%
4 | Cc1c(C(=O)NCc2cccnc2)sc2nc(-c3ccc(F)cc3)cn12 | -6.33%
5 | COc1ccc(CC(=O)N2CC3(C)CC2CC(C)(C)C3)cc1OC (centres undefined) | -8.12%
6 | CCC(CC)C(=O)Nc1cc(C)c2c(=O)oc3ccccc3c2n1 | -17.2%
7 | CCOC(=O)N1CCN(CC(=O)Nc2cc(OCC)ccc2OCC)CC1 | -8.3%
8 | Cc1ccc2c(CC(=O)Nc3nc(C)cs3)coc2c1 | -5.02%
9 | O=C(Nc1ccccc1)N(CCc1ccncc1)C1CCCCC1 | -7%
10 | COc1ccc(C2C(C(=O)NCC3CCCO3)c3cc(OC)c(OC)cc3C(=O)N2C)cc1OC (centres undefined) | -13.5%
11 | Cc1cc(C)c(C#N)c(Nc2ccc3c(c2)OCCO3)n1 | 0.055%
12 | O=C(Cn1ncc2c(=O)oc3ccccc3c21)N1CCC(N2CCCCC2)CC1 | 9.66%
13 | CCCC(=O)Nc1nc2c(OC)ccc(OC)c2s1 | -7.39%
14 | O=C(Nc1nccs1)C1CCCN(S(=O)(=O)c2cccc3cccnc23)C1 (centres undefined) | -3.46%
15 | Cc1c(N=c2c(=O)c3ccccc3c2=O)c(=O)n(-c2ccccc2)n1C | -15.7%
16 | CCOCCOC(=O)C1=C(C)NC2=C(C(=O)CC(c3cccs3)C2)C1c1ccsc1 (centres undefined) | -1.18%
17 | COc1ccc(CN2CCN(c3ncccn3)CC2)c(OC)c1 | -0.81%
18 | Cc1cc(Nc2ccc(F)cc2Cl)n2nc(C)nc2n1 | -9.76%
19 | COC(=O)C1C(=O)C=C(N2CCOCC2)CC1(C)C (centres undefined) | -10.6%
20 | COc1ccc(S(=O)(=O)N2CCN(c3cccc(C)c3C)CC2)cc1 | -16.7%
21 | O=C(Nc1ccccc1Cl)c1ccc2c(c1)N(Cc1ccc(F)cc1)C(=O)CS2=O (centres undefined) | -5.36%
22 | CCOC(=O)c1cc2c(=O)n3cccc(C)c3nc2n(CCCOC)c1=NC(=O)c1cccnc1 | -11.3%
23 | Cc1cccc(OCCCCCNCCO)c1 | -16%
24 | COc1ccc(OC)c(Nc2cc(C)nc3nc(C)nn23)c1 | 0.505%

assay: S. cerevisiae growth inhibition in restrictive medium, OD615, pilot screen, restrictive growth control, yeast lifespan reduction project (AID 706); conditions: OD615, 48 h, at 10 µM, hits give high values;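 also: modified DeaD lifespan yeast strain shifted to restrictive glucose medium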
Summary of the method: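 material = engineered S. cerevisiae DeaD strain | medium = glucose-based CSMM-D restrictive medium | times = 4 h pre-incubation, 48 h exposure at 30 °C | technique = OD615 absorbance reading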

Row | Structure (SMILES) | growth inhibition
25 | COc1cc2c(cc1OC)C(C(=O)NC1CC1)C1c3ccccc3CCN1C2=O (centres undefined) | -13.4%
26 | CCSc1nnc(Cn2c(=O)sc3ccccc32)n1C | 5.23%
27 | COC(=O)c1ccc(N2C(=O)CC(Sc3n[nH]c(C)n3)C2=O)cc1 (centres undefined) | 19%
28 | Cc1ccc(-c2noc(CSc3nnnn3-c3ccccc3)n2)cc1 | 9.4%
29 | CC(=O)c1cccc(NC(=O)c2cc(C(C)C)on2)c1 | 0.275%
30 | COc1ccc(CNC(=O)c2cc3c(C)nc4ccccc4c3o2)c(OC)c1 | -12.2%
31 | CCn1cc(S(=O)(=O)CC(=O)Nc2ccc(C)cc2)c2ccccc21 | -4.11%
32 | COc1ccc(S(=O)(=O)NCCN2CCOCC2)c2ccccc12 | -2.08%
33 | Cn1c(=O)c2c(nc(NCCc3ccccc3)n2Cc2ccc(F)cc2)n(C)c1=O | -8.86%
34 | O=C(NCCc1cn2ccsc2n1)c1cccs1 | -12.4%
35 | Cc1ccc2oc(=O)c3cnn(CC(=O)N(CCCN4CCOCC4)Cc4ccco4)c3c2c1 | -28.7%
36 | Cc1ccccc1-c1noc(-c2cccs2)n1 | 6.79%
37 | Cc1cc(S(=O)(=O)N2CCN(Cc3ccccc3)CC2)c(C)s1 | 0.51%
38 | COc1ccc(OC)c(NC(=O)C2CCCN(S(=O)(=O)c3cccc4cccnc34)C2)c1 (centres undefined) | -10.7%
39 | CCC(C)N1C(=O)CCC1C(=O)NCc1ccc2c(c1)OCO2 (centres undefined) | -0.82%
40 | O=C(CCCOc1ccccc1)NCC1CCCO1 (centres undefined) | -6.75%
41 | COC(=O)c1ccccc1NC(=O)c1c(O)c2c([nH]c1=O)CCCC2 | -12.7%
42 | COc1cccc(Nc2cc(C)nc3nc(C)nn23)c1 | 4.21%
43 | COc1ccc(N2CSC3=C(C#N)C(c4cc(OC)c(OC)cc4OC)CC(=O)N3C2)c(OC)c1 (centres undefined) | 31.1%
44 | Cc1c(C(=O)NCc2cccnc2)sc2nc(-c3ccc(F)cc3)cn12 | 22.2%

Row | Structure (SMILES) | growth inhibition
45 | COc1ccc(CC(=O)N2CC3(C)CC2CC(C)(C)C3)cc1OC (centres undefined) | -2.29%
46 | CCC(CC)C(=O)Nc1cc(C)c2c(=O)oc3ccccc3c2n1 | -12.2%
47 | CCOC(=O)N1CCN(CC(=O)Nc2cc(OCC)ccc2OCC)CC1 | -19.7%
48 | Cc1ccc2c(CC(=O)Nc3nc(C)cs3)coc2c1 | 0.02%
49 | O=C(Nc1ccccc1)N(CCc1ccncc1)C1CCCCC1 | -2.46%
50 | COc1ccc(C2C(C(=O)NCC3CCCO3)c3cc(OC)c(OC)cc3C(=O)N2C)cc1OC (centres undefined) | -13.4%
51 | Cc1cc(C)c(C#N)c(Nc2ccc3c(c2)OCCO3)n1 | -10.2%
52 | O=C(Cn1ncc2c(=O)oc3ccccc3c21)N1CCC(N2CCCCC2)CC1 | 1.36%
53 | CCCC(=O)Nc1nc2c(OC)ccc(OC)c2s1 | -5.13%
54 | O=C(Nc1nccs1)C1CCCN(S(=O)(=O)c2cccc3cccnc23)C1 (centres undefined) | 11.8%
55 | Cc1c(N=c2c(=O)c3ccccc3c2=O)c(=O)n(-c2ccccc2)n1C | -8.74%
56 | CCOCCOC(=O)C1=C(C)NC2=C(C(=O)CC(c3cccs3)C2)C1c1ccsc1 (centres undefined) | 2.17%
57 | COc1ccc(CN2CCN(c3ncccn3)CC2)c(OC)c1 | 3.13%
58 | Cc1cc(Nc2ccc(F)cc2Cl)n2nc(C)nc2n1 | -13%
59 | COC(=O)C1C(=O)C=C(N2CCOCC2)CC1(C)C (centres undefined) | -10.2%
60 | COc1ccc(S(=O)(=O)N2CCN(c3cccc(C)c3C)CC2)cc1 | -13.3%
61 | O=C(Nc1ccccc1Cl)c1ccc2c(c1)N(Cc1ccc(F)cc1)C(=O)CS2=O (centres undefined) | -7.24%
62 | CCOC(=O)c1cc2c(=O)n3cccc(C)c3nc2n(CCCOC)c1=NC(=O)c1cccnc1 | -9.9%
63 | Cc1cccc(OCCCCCNCCO)c1 | -8.45%
64 | COc1ccc(OC)c(Nc2cc(C)nc3nc(C)nn23)c1 | -0.375%
